Laboratory results as given in ChEMBL document CHEMBL1629600, “Multiple-dose pharmacokinetic behavior of elvucitabine, a nucleoside reverse transcriptase inhibitor, administered over 21 days with lopinavir-ritonavir in human immunodeficiency virus type 1-infected subjects” (Antimicrob Agents Chemother, 2009).

What was measured:
[1] = AUC (0 to 24 hrs) in HIV1 infected human at 20 mg after 24 hrs in presence of 400 mg of Lopinavir and 100 mg of itonavir administered once every 12 hrs; type: ADME, organism-based; set-up: time < 24 hr, dose 20 mg; conditions: plasma
Procedure, shortened: (§1)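 HIV-infected adults (3.6–5.6 log10 RNA copies/ml) given enteric-coated tablets fasting; lopinavir-ritonavir given with food 2 h later. Plasma drawn on days 1 and 21 predose and at 0.5–24 h postdose. LC-MS/MS assay, range 0.500–100 ng/ml. Noncompartmental analysis gave Cmax, Tmax, C24 (24-h concentration) and linear-trapezoidal AUC0-24. Reported as arithmetic mean (%CV), median (range).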

[2] = Cmax in HIV1 infected human at 20 mg administered once every 48 hrs for 21 days in presence of 400 mg of Lopinavir and 100 mg of itonavir administered once every 12 hrs; type: ADME, organism-based; set-up: dose 20 mg; conditions: in vivo; procedure, shortened: as §1
[3] = Volume of distribution at steady state with respect to the bioavailability in HIV1 infected human at 20 mg administered once every 48 hrs for 21 days in presence of 400 mg of Lopinavir and 100 mg of itonavir administered once every 12 hrs; type: ADME, organism-based; conditions: in vivo, read-out: Vss/F
Procedure, shortened: (§2)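 Population compartmental fit to all plasma concentrations over 804 h. Two-compartment model with two first-order absorption rates, lag times per dose and first-order elimination. Relative bioavailability allowed to differ for day 1, the only dose given before lopinavir-ritonavir. Weighting 1/S², with S² = (a + b×Y)². Parameters expressed relative to F (CL/F, V/F).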

Homo sapiens [4] = experiment: Absorption rate constant at second absorption site in HIV1 infected human at 20 mg administered once every 48 hrs for 21 days in presence of 400 mg of Lopinavir and 100 mg of itonavir administered once every 12 hr; type: ADME, organism-based; conditions: in vivo; procedure, shortened: as §2
[5] = Drug level in HIV1 infected human plasma at 5 mg qd for 21 days in presence of 400 mg of Lopinavir and 100 mg of itonavir administered once every 12 hrs; type: ADME, organism-based; conditions: read-out: Drug uptake; procedure, shortened: as §1
[6] = Tmax in HIV1 infected human at 5 mg qd for 21 days in presence of 400 mg of Lopinavir and 100 mg of itonavir administered once every 12 hrs; type: ADME, organism-based; conditions: in vivo; procedure, shortened: as §1
[7] = Tmax in HIV1 infected human at 20 mg administered once every 48 hrs for 21 days in presence of 400 mg of Lopinavir and 100 mg of itonavir administered once every 12 hrs; type: ADME, organism-based; conditions: in vivo; procedure, shortened: as §1
[8] = Cmax in HIV1 infected human at 5 mg after 24 hrs presence of 400 mg of Lopinavir and 100 mg of itonavir; type: ADME, organism-based; set-up: dose 5 mg; conditions: in vivo; procedure, shortened: as §1
[9] = Drug level in HIV1 infected human plasma at 10 mg after 24 hrs presence of 400 mg of Lopinavir and 100 mg of itonavir; type: ADME, organism-based; conditions: read-out: Drug uptake; procedure, shortened: as §1
Homo sapiens [10] = experiment: Peripheral volume of distribution with respect to the bioavailability in HIV1 infected human at 20 mg administered once every 48 hrs for 21 days in presence of 400 mg of Lopinavir and 100 mg of itonavir administered once every 12 hrs; type: ADME, organism-based; conditions: in vivo; procedure, shortened: as §2
Homo sapiens [11] = experiment: Time prior to start absorption at first absorption site in HIV1 infected human at 20 mg administered once every 48 hrs for 21 days in presence of 400 mg of Lopinavir and 100 mg of itonavir administered once every 12 hrs; type: ADME, organism-based; conditions: in vivo; procedure, shortened: as §2
Homo sapiens [12] = experiment: Absorption rate constant at first absorption site in HIV1 infected human at 20 mg administered once every 48 hrs for 21 days in presence of 400 mg of Lopinavir and 100 mg of itonavir administered once every 12 hrs; type: ADME, organism-based; conditions: in vivo; procedure, shortened: as §2
[13] = Half life in HIV1 infected human at 10 mg qd for 21 days in presence of 400 mg of Lopinavir and 100 mg of itonavir administered once every 12 hrs; type: ADME, organism-based; conditions: in vivo
Procedure, shortened: (§3)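 Elimination rate constant and t1/2 obtained by noncompartmental analysis after the day-21 dose, using 336 h of terminal-phase sampling. Plasma collected through day 35 (days 25, 28, 35 after stopping). Concentrations measured by LC-MS/MS, range 0.500–100 ng/ml. Eight subjects per cohort; reported as mean (%CV), median (range).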

Homo sapiens [14] = species: Homo sapiens; experiment: Time prior to start absorption at second absorption site in HIV1 infected human at 20 mg after 24 hrs; type: ADME, organism-based; conditions: in vivo; procedure, shortened: as §2
[15] = AUC (0 to 24 hrs) in HIV1 infected human at 10 mg after 24 hrs presence of 400 mg of Lopinavir and 100 mg of itonavir; type: ADME, organism-based; set-up: time < 24 hr, dose 10 mg; conditions: plasma; procedure, shortened: as §1
[16] = Drug level in HIV1 infected human plasma at 5 mg after 24 hrs presence of 400 mg of Lopinavir and 100 mg of itonavir; type: ADME; conditions: read-out: Drug uptake; procedure, shortened: as §1
[17] = Tmax in HIV1 infected human at 10 mg qd for 21 days in presence of 400 mg of Lopinavir and 100 mg of itonavir administered once every 12 hrs; type: ADME, organism-based; conditions: in vivo; procedure, shortened: as §1
Homo sapiens [18] = experiment: Distributional clearance with respect to the bioavailability in HIV1 infected human at 20 mg administered once every 48 hrs for 21 days in presence of 400 mg of Lopinavir and 100 mg of itonavir administered once every 12 hrs; type: ADME, organism-based; conditions: in vivo; procedure, shortened: as §2
[19] = AUC (0 to 24 hrs) in HIV1 infected human at 20 mg administered once every 48 hrs for 21 days in presence of 400 mg of Lopinavir and 100 mg of itonavir administered once every 12 hrs; type: ADME, organism-based; set-up: dose 20 mg, time < 24 hr; conditions: plasma; procedure, shortened: as §1
[20] = Cmax in HIV1 infected human at 10 mg after 24 hrs presence of 400 mg of Lopinavir and 100 mg of itonavir; type: ADME, organism-based; set-up: dose 10 mg; conditions: in vivo; procedure, shortened: as §1
[21] = AUC (0 to 24 hrs) in HIV1 infected human at 5 mg after 24 hrs presence of 400 mg of Lopinavir and 100 mg of itonavir; type: ADME, organism-based; set-up: time < 24 hr, dose 5 mg; conditions: plasma; procedure, shortened: as §1
[22] = Drug level in HIV1 infected human plasma at 20 mg administered once every 48 hrs for 21 days in presence of 400 mg of Lopinavir and 100 mg of itonavir administered once every 12 hrs; type: ADME, organism-based; conditions: read-out: Drug uptake; procedure, shortened: as §1
[23] = Drug level in HIV1 infected human plasma at 10 mg qd for 21 days in presence of 400 mg of Lopinavir and 100 mg of itonavir administered once every 12 hrs; type: ADME, organism-based; conditions: read-out: Drug uptake; procedure, shortened: as §1
[24] = AUC (0 to 24 hrs) in HIV1 infected human at 5 mg qd for 21 days in presence of 400 mg of Lopinavir and 100 mg of itonavir administered once every 12 hrs; type: ADME, organism-based; set-up: time < 24 hr, dose 5 mg; conditions: plasma; procedure, shortened: as §1
[25] = Oral bioavailability in HIV1 infected human at 20 mg after 24 hrs; type: ADME, organism-based; conditions: in vivo; procedure, shortened: as §2
[26] = Half life in HIV1 infected human at 5 mg qd for 21 days in presence of 400 mg of Lopinavir and 100 mg of itonavir administered once every 12 hrs; type: ADME, organism-based; conditions: in vivo; procedure, shortened: as §3
[27] = Cmax in HIV1 infected human at 10 mg qd for 21 days in presence of 400 mg of Lopinavir and 100 mg of itonavir administered once every 12 hrs; type: ADME, organism-based; set-up: dose 10 mg; conditions: in vivo; procedure, shortened: as §1
[28] = Tmax in HIV1 infected human at 20 mg after 24 hrs in presence of 400 mg of Lopinavir and 100 mg of itonavir administered once every 12 hrs; type: ADME, organism-based; conditions: in vivo; procedure, shortened: as §1
[29] = Terminal half life in HIV1 infected human at 20 mg administered once every 48 hrs for 21 days in presence of 400 mg of Lopinavir and 100 mg of itonavir administered once every 12 hrs; type: ADME, organism-based; conditions: in vivo, read-out: beta t1/2 (converted); procedure, shortened: as §2
[30] = Cmax in HIV1 infected human at 5 mg qd for 21 days in presence of 400 mg of Lopinavir and 100 mg of itonavir administered once every 12 hrs; type: ADME, organism-based; set-up: dose 5 mg; conditions: in vivo; procedure, shortened: as §1
[31] = Tmax in HIV1 infected human at 10 mg after 24 hrs presence of 400 mg of Lopinavir and 100 mg of itonavir; type: ADME, organism-based; conditions: in vivo; procedure, shortened: as §1
[32] = Cmax in HIV1 infected human at 20 mg after 24 hrs in presence of 400 mg of Lopinavir and 100 mg of itonavir administered once every 12 hrs; type: ADME, organism-based; set-up: dose 20 mg; conditions: in vivo; procedure, shortened: as §1
Homo sapiens [33] = experiment: Time prior to start absorption at second absorption site in HIV1 infected human at 20 mg administered once every 48 hrs for 21 days in presence of 400 mg of Lopinavir and 100 mg of itonavir administered once every 12 hrs; type: ADME, organism-based; conditions: in vivo; procedure, shortened: as §2
[34] = Apparent oral clearance in HIV1 infected human at 20 mg administered once every 48 hrs for 21 days in presence of 400 mg of Lopinavir and 100 mg of itonavir administered once every 12 hrs; type: ADME, organism-based; conditions: in vivo; procedure, shortened: as §2
[35] = Tmax in HIV1 infected human at 5 mg after 24 hrs presence of 400 mg of Lopinavir and 100 mg of itonavir; type: ADME, organism-based; conditions: in vivo; procedure, shortened: as §1
[36] = Half life in HIV1 infected human at 20 mg administered once every 48 hrs for 21 days in presence of 400 mg of Lopinavir and 100 mg of itonavir administered once every 12 hrs; type: ADME, organism-based; conditions: in vivo; procedure, shortened: as §3
Homo sapiens [37] = species: Homo sapiens; experiment: Time prior to start absorption at first absorption site in HIV1 infected human at 20 mg after 24 hrs; type: ADME, organism-based; conditions: in vivo; procedure, shortened: as §2
Homo sapiens [38] = experiment: Central volume of distribution with respect to the bioavailability in HIV1 infected human at 20 mg administered once every 48 hrs for 21 days in presence of 400 mg of Lopinavir and 100 mg of itonavir administered once every 12 hrs; type: ADME, organism-based; conditions: in vivo; procedure, shortened: as §2
[39] = Drug level in HIV1 infected human plasma at 20 mg after 24 hrs in presence of 400 mg of Lopinavir and 100 mg of itonavir administered once every 12 hrs; type: ADME; conditions: read-out: Drug uptake; procedure, shortened: as §1
[40] = AUC (0 to 24 hrs) in HIV1 infected human at 10 mg qd for 21 days in presence of 400 mg of Lopinavir and 100 mg of itonavir administered once every 12 hrs; type: ADME, organism-based; set-up: dose 10 mg, time < 24 hr; conditions: plasma; procedure, shortened: as §1

Nc1nc(=O)n([C@@H]2C=C[C@H](CO)O2)cc1F [ELVUCITABINE]
AUC at 24 h [1]: 262 ng·h/mL | Cmax [2]: 108 ng/mL | Vd/F [3]: 1620 L | ka (Homo sapiens [4]): 0.42 h⁻¹ | concentration at 21 days [5]: 4.38 ng/mL | Tmax [6]: 7 h | Tmax [7]: 4 h | Cmax [8]: 7.25 ng/mL | concentration at 24 h [9]: 1.87 ng/mL | Vp/F (Homo sapiens [10]): 1618 L | Time (Homo sapiens [11]): 0.341 h | ka (Homo sapiens [12]): 0.065 h⁻¹ | half-life [13]: 112 h | Time (Homo sapiens [14]): 0.445 h | AUC(0-t) at 24 h [15]: 155 ng·h/mL | concentration at 24 h [16]: 0.832 ng/mL | Tmax [17]: 3.75 h | CLd/F (Homo sapiens [18]): 15.4 L/h | AUC at 24 h [19]: 749 ng·h/mL | Cmax [20]: 25.3 ng/mL | AUC(0-t) at 24 h [21]: 59.9 ng·h/mL | concentration at 21 days [22]: 12 ng/mL | concentration at 21 days [23]: 9.7 ng/mL | AUC at 24 h [24]: 214 ng·h/mL | bioavailability [25]: 55.4% | half-life [26]: 92.5 h | Cmax [27]: 49.9 ng/mL | Tmax [28]: 3.75 h | half-life [29]: 120 h | Cmax [30]: 23.1 ng/mL | Tmax [31]: 3.31 h | Cmax [32]: 39.1 ng/mL | Time (Homo sapiens [33]): 1.02 h | CL/F [34]: 423 mL/min | Tmax [35]: 6.63 h | half-life [36]: 105 h | Time (Homo sapiens [37]): 0.363 h | Vc/F (Homo sapiens [38]): 6.43 L | concentration at 24 h [39]: 3.41 ng/mL | AUC at 24 h [40]: 435 ng·h/mL
